From PubChem
S1P1 ag pot = agonists and agonism potentiators of human S1P1 receptor. S1P1 CRE-bla cells, forskolin, beta-lactamase FRET, potentiator mode; S1P1 agonist co-added at EC20, 2 nM; 100% = saturating reference agonist, 0% = basal. activation, % at 9.5 µM. 56,000 tested, 0.57% active;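 active = activation above a cutoff set at the mean activation of all tested compounds plus 3 SD, cut at about 54% in these data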;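 also: forskolin at 4 µM as EC80 and the EC20 agonist is SEW2871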
S1P3 agonist = agonists of human S1P3 receptor; activation, % at 4.5 µM; S1P3 NFAT-BLA reporter cells, agonism, FRET ratio; relative to 1 µM S1P, basal subtracted; 60,000 tested, 0.1% active;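 active = activation above the screen-wide mean plus 3 SD, cut at about 4.5% in these data, passing the limit was not always enough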
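Measure – % activation relative to 1 µM S1P (100%), per plate · System – stable CHO line with human S1P3, Gα16, NFAT-BLA reporter · Timing – cells plated overnight, compound 4 h 37 °C, substrate 2 h RT · Technique – fluorescent BLA substrate, ex 405 nm, em 460/535 nm ratio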
M1 antag = M1 muscarinic receptor (rat) antagonism | P08482 | CHO-M1 cells, Fluo-4 calcium, ACh EC80 antagonist mode; hits give low values | B-score at 10 µM | 64,000 tested, 3.4% active;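 active = calcium fluorescence response, raw or row-and-column corrected B-score, differing from the plate sample mean either way at a set confidence level, mostly lower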
Target sequence (P08482 whole entry, looked up): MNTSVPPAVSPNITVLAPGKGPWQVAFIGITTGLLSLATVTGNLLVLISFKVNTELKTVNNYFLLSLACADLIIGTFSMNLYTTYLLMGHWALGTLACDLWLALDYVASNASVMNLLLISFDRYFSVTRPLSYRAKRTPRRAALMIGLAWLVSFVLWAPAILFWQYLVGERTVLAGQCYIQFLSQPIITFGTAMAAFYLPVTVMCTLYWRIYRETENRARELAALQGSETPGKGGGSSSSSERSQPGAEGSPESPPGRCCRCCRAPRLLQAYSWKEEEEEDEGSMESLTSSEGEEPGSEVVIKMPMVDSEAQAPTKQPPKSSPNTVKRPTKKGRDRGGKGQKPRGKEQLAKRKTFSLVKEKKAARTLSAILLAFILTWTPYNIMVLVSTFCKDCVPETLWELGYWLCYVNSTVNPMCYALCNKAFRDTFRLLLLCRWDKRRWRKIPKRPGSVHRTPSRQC
D1 allo mod = allosteric modulators of human D1 dopamine receptor; HEK293 D1, CRE-luciferase, dopamine EC30 potentiation; actives deviate in either direction; B-score at 10 µM; 58,000 tested, 5.9% active; AID 641;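 active = luminescence count or its row- and column-corrected plate score outside the 99.7% band of the plate's sample wells, on either side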
M1 agonist = activates the M1 muscarinic receptor; CHO-M1 cells, Fluo-4 calcium fluorescence, agonist mode; hits give high values; B-score at 10 µM; 64,000 tested, 3% active; AID 626;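 active = fluorescence rise, raw or as B-score row- and column-corrected plate score, outside the 99.7% band of its plate's samples, either direction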
M1 antag confirm = confirmation of rat M1 muscarinic receptor antagonists | shares compounds with M1 antag | CHO-M1 cells, Fluo-4 calcium, ACh EC80 antagonism; hits give low values | calcium response (max-min fluorescence) at 10 µM | 1,700 tested, 43% active;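 active = calcium response below the same-plate mean of wells given acetylcholine alone at its 80%-effect dose, minus 3 SD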
mGluR4 antag = selectivity test for M1 antagonists: human mGluR4 receptor; CHO-mGluR4 calcium flux, Fluo-4 fluorescence, glutamate EC80; hits give low values; 1,700 tested, 0.9% active; AID 678; fluorescence response (max-min) at 10 µM; shares compounds with M1 antag;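 active = fluorescence response below the plate's average for near-maximal glutamate wells, less 3 SD of those wells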;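 also: raw unnormalized fluorescence span taken in the window right after glutamate addition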
A number is an active result. Only some compounds are listed: those with a hit (about 11% of all), similar ones and a draw of the others.

For C=CCn1c(N)c(C(=O)NCC2CCCO2)sc1=S (stereo not given) the results were S1P1 ag pot inactive, S1P3 agonist inactive, M1 antag inactive, D1 allo mod inactive and M1 agonist inactive.
For CCc1nc(NCCCN2CCOCC2)c2oc3ccccc3c2n1 the results were S1P1 ag pot inactive, S1P3 agonist inactive, M1 antag inactive, D1 allo mod inactive and M1 agonist inactive.
Cc1ccc2c(CC(=O)Nc3sccc3C(N)=O)coc2c1 was read as S1P1 ag pot inactive, S1P3 agonist inactive, M1 antag inactive, D1 allo mod inactive and M1 agonist inactive.
Cc1ccc(S(=O)(=O)N2CCC(C(=O)N3CCC[C@H]3C(=O)NCc3ccco3)CC2)cc1 was read as S1P1 ag pot inactive, S1P3 agonist inactive, M1 antag -2.21, D1 allo mod inactive, M1 agonist inactive, M1 antag confirm 555 and mGluR4 antag inactive.
For Cn1c(SCC(=O)N2CCCCC2)nc2c([nH]c3ccccc32)c1=O the results were S1P1 ag pot inactive, S1P3 agonist inactive, M1 antag -3.48, D1 allo mod inactive, M1 agonist inactive, M1 antag confirm 443 and mGluR4 antag inactive.
Screening C=CCN(C1CCCCC1)S(=O)(=O)c1ccc2c(c1)oc(=O)n2C returned S1P1 ag pot inactive, S1P3 agonist inactive, M1 antag -4.9, D1 allo mod inactive, M1 agonist inactive, M1 antag confirm inactive and mGluR4 antag inactive.
For O=CNCC(=O)NCCc1ccc(Cl)cc1 the results were S1P1 ag pot inactive, S1P3 agonist inactive, M1 antag inactive, D1 allo mod inactive and M1 agonist inactive.
For CCCS(=O)(=O)N1CCCC(C(=O)N2CCC(Cc3ccccc3)CC2)C1 (stereo not given) the results were S1P1 ag pot inactive, S1P3 agonist inactive, M1 antag -5.2, D1 allo mod inactive, M1 agonist inactive, M1 antag confirm inactive and mGluR4 antag inactive.
CC(C)=CCC/C(C)=C/CCC(C)NCCN1CCNCC1 (stereo not given) was read as S1P1 ag pot inactive, S1P3 agonist inactive, M1 antag -6.6, D1 allo mod inactive, M1 agonist inactive, M1 antag confirm 390 and mGluR4 antag inactive.
`CCOC(=O)N1CCC(NS(=O)(=O)c2ccc3c(c2)oc(=O)n3C)CC1` gave S1P1 ag pot inactive, S1P3 agonist inactive, M1 antag inactive, D1 allo mod inactive and M1 agonist inactive.
Screening CCOC(=O)c1[nH]c2ccc(OCC)cc2c1NC(=O)CN1CCC2(CC1)OCCO2 returned S1P1 ag pot inactive, S1P3 agonist inactive, M1 antag inactive, D1 allo mod inactive and M1 agonist inactive.
Screening O=C(NCc1ccc2c(c1)OCO2)C1CCN(c2ncccn2)CC1 returned S1P1 ag pot inactive, S1P3 agonist inactive, M1 antag inactive, D1 allo mod inactive and M1 agonist inactive.
`COc1cc(Nc2cc(C)nc3ncnn23)cc(OC)c1` gave S1P1 ag pot inactive, S1P3 agonist inactive, M1 antag inactive, D1 allo mod inactive and M1 agonist inactive.
Cc1ccc(C(=O)NCCCn2ccnc2)o1 was read as S1P1 ag pot inactive, S1P3 agonist inactive, M1 antag inactive, D1 allo mod inactive and M1 agonist inactive.
For N#CC(C(=O)OC1CCCCC1)c1nc2ccccc2nc1N1CCCCC1 (stereo not given) the results were S1P1 ag pot inactive, S1P3 agonist inactive, M1 antag inactive, D1 allo mod inactive and M1 agonist inactive.
Screening Cc1cc(Cl)ccc1OCCCC(=O)NC1CCN(C)CC1 returned S1P1 ag pot inactive, S1P3 agonist inactive, M1 antag -2.87, D1 allo mod inactive, M1 agonist inactive, M1 antag confirm 479 and mGluR4 antag inactive.
For O=C(OCC(=O)N1CCC(Cc2ccccc2)CC1)c1ccc[nH]c1=O the results were S1P1 ag pot inactive, S1P3 agonist inactive, M1 antag inactive, D1 allo mod inactive and M1 agonist inactive.
For COCc1cc(C)nc(SCC(=O)N2CCC(C)CC2)c1C#N the results were S1P1 ag pot inactive, S1P3 agonist inactive, M1 antag inactive, D1 allo mod inactive and M1 agonist inactive.
O=C(CC1Oc2ccccc2NC1=O)NCCCN1CCN(C2CCCCC2)CC1 (stereo not given) was read as S1P1 ag pot inactive, S1P3 agonist inactive, M1 antag inactive, D1 allo mod inactive and M1 agonist inactive.
O=C1CC(O)(C(F)F)Oc2ccc3ccccc3c21 (stereo not given) was read as S1P1 ag pot inactive, S1P3 agonist inactive, M1 antag -2.64, D1 allo mod inactive, M1 agonist inactive, M1 antag confirm inactive and mGluR4 antag inactive.
Cc1csc(/C(=N\O)c2csc(C)n2)n1 was read as S1P1 ag pot inactive, S1P3 agonist inactive, M1 antag inactive, D1 allo mod inactive and M1 agonist inactive.
CN(C)c1ccc(NC(=O)CN2CCN(CC(=O)Nc3ccc(F)cc3)CC2)cc1 was read as S1P1 ag pot inactive, S1P3 agonist inactive, M1 antag -4.59, D1 allo mod inactive, M1 agonist inactive, M1 antag confirm inactive and mGluR4 antag inactive.
For COc1ccccc1CNC(=O)C1COc2ccccc2O1 (stereo not given) the results were S1P1 ag pot inactive, S1P3 agonist inactive, M1 antag inactive, D1 allo mod inactive and M1 agonist inactive.
For O=c1c2ccccc2nnn1CSc1nnc(-c2cccc(S(=O)(=O)N3CCCCC3)c2)o1 the results were M1 antag -4.24, D1 allo mod inactive, M1 agonist inactive, M1 antag confirm 366 and mGluR4 antag inactive.
Screening COC(=O)c1ccccc1NC(=O)CN1CCN(C23CC4CC(CC(C4)C2)C3)CC1 returned S1P1 ag pot inactive, S1P3 agonist inactive, M1 antag -10.7, D1 allo mod inactive, M1 agonist inactive, M1 antag confirm 393 and mGluR4 antag inactive.
O=C(NC1CCCCC1)C(c1ccccc1)N1CCCC1 (stereo not given) was read as M1 antag -13.2, D1 allo mod inactive, M1 agonist inactive, M1 antag confirm 121 and mGluR4 antag inactive.
Screening O=C(Nc1ccc(F)c(F)c1)c1ccc(F)c(S(=O)(=O)N2CCOCC2)c1 returned M1 antag inactive, D1 allo mod inactive and M1 agonist inactive.
For COC(=O)CNc1nc(-c2cccnc2)nc2ccccc12 the results were S1P1 ag pot inactive, S1P3 agonist inactive, M1 antag inactive and M1 agonist inactive.
Screening COc1ccc(C(=O)N2CCN(C(=O)Cc3ccccc3)CC2)cc1OC returned S1P1 ag pot inactive, S1P3 agonist inactive, M1 antag -3.68, D1 allo mod inactive, M1 agonist inactive, M1 antag confirm inactive and mGluR4 antag inactive.
`CSc1nc2ccc(S(=O)(=O)N3CCOCC3)cc2s1` gave S1P1 ag pot inactive, S1P3 agonist inactive, M1 antag -4.7, D1 allo mod inactive, M1 agonist inactive, M1 antag confirm 298 and mGluR4 antag inactive.
